Source: ChEMBL document CHEMBL1145431, “Improved anti-osteoporosis potency and reduced endometrial membrane hyperplasia during hormone replacement therapy with estrogen-RGD peptide conjugates” (2007)
Where a SMILES comes first, the peptide text is derived from it. The star is where a group is joined. Succinyl(O17-estradiol) = C[C@]12CC[C@@H]3c4ccc(O)cc4CC[C@H]3[C@@H]1CC[C@@H]2OC(=O)CCC(=O)*

Legend:
Mus musculus [1] = assay: Effect on liver weight in ovariectomized mouse at 0.110 mmol/kg, ip once daily for 4 weeks; format: functional
Summary of the method: (§1)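 Female Kuiming mice (7 weeks, 30.7 ± 3.1 g) ovariectomized, sham group abdominorotomy. From day 5, i.p. once daily for 4 weeks at 110.3 × 10-3 mmol/kg in 0.5% CMC. Left femur cleaned, length measured, defatted in chloroform-methanol (2:1, 2 × 3 h), dried 120 °C 6 h for dry weight, ashed 800 °C 8 h. Mineral content = ash/dry weight. Ash dissolved in 6 N HCl and diluted. Ca by o-methylphenolphthalein complexone, P by molybdenum blue. Lungs and livers weighed directly.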

Mus musculus [2] = assay: Effect on calcium level in ovariectomized mouse at 0.1103 mmol/kg, ip once daily for 4 weeks; format: functional; summary of the method: as §1
Mus musculus [3] = assay: Increase in body weight in ovariectomized mouse at 0.1103 mmol/kg, ip once daily for 4 weeks; format: functional
Summary of the method: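 Female Kuiming mice (30.7 ± 3.1 g) underwent abdominal OVX; the sham group had abdominorotomy only. From day 5 after surgery, i.p. dosing once daily for 4 weeks at 110.3 × 10-3 mmol/kg in aqueous 0.5% CMC. Body weight was recorded on the day of the last administration.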

Mus musculus [4] = assay: Effect on uterus weight in ovariectomized mouse at 0.1103 mmol/kg, ip once daily for 4 weeks; format: functional
Summary of the method: (§2)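 Female Kuiming mice (7 weeks old, 30.7 ± 3.1 g), abdominal OVX under pentobarbital (40.0 mg/kg i.p.). From day 5 after surgery, i.p. injection once daily for 4 weeks, compound in aqueous 0.5% CMC prepared just before use. The day after the last dose, mice were anesthetized and killed, and lungs, livers, spleens and uteri were removed and weighed directly. n = 12, ANOVA, p < 0.05.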

Mus musculus [5] = assay: Effect on femur length in ovariectomized mouse at 0.1103 mmol/kg, ip once daily for 4 weeks; format: functional; summary of the method: as §1
Mus musculus [6] = assay: Effect on mineral content in ovariectomized mouse at 0.1103 mmol/kg, ip once daily for 4 weeks; format: functional; summary of the method: as §1
Mus musculus [7] = assay: Effect on serum ALP lavel in ovariectomized mouse at 0.1103 mmol/kg, ip once daily for 4 weeks; format: functional
Summary of the method: (§3)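 OVX Kuiming mice dosed i.p. daily for 4 weeks in 0.5% CMC. Blood taken retro-orbitally on the day after the last dose, stood 30 min, spun at 3000 g for 20 min, serum stored at -20 °C. Calcium by o-methylphenolphthalein complexone, phosphorus by molybdenum blue, ALP by activity with disodium phenylphosphate substrate.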

Mus musculus [8] = assay: Effect on spleen weight in mouse at 0.1103 mmol/kg, po; format: functional
Summary of the method: (§4)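 Female Kuiming mice (7 weeks old, 30.7 ± 3.1 g) under abdominal OVX, sham group abdominorotomy only. From day 5 after surgery, dosed orally once daily for 4 weeks at 110.3 × 10-3 mmol/kg in 0.5% CMC (0.2 mL), vehicle group CMC alone. Blood drawn retro-orbitally, then left femur and organs removed under pentobarbital (40.0 mg/kg, i.p.).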

Mus musculus [9] = assay: Effect on serum phosphorus level in ovariectomized mouse at 0.1103 mmol/kg, ip once daily for 4 weeks; format: functional; summary of the method: as §3
Mus musculus [10] = assay: Effect on femur ash weight in ovariectomized mouse at 0.1103 mmol/kg, ip once daily for 4 weeks; format: functional; summary of the method: as §1
Mus musculus [11] = assay: Effect on serum calcium level in ovariectomized mouse at 0.1103 mmol/kg, ip once daily for 4 weeks; format: functional; summary of the method: as §3
Mus musculus [12] = assay: Effect on uterus weight in mouse at 0.1103 mmol/kg, po; format: functional
Mus musculus [13] = assay: Effect on dry weight of femurs in mouse at 0.1103 mmol/kg, po; format: functional, Femur; summary of the method: as §4
Mus musculus [14] = assay: Effect on serum ALP level in mouse at 0.1103 mmol/kg, po; format: functional
Summary of the method: (§5)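 Oral OVX Kuiming mouse model, dosed daily for 4 weeks at 110.3 × 10-3 mmol/kg in 0.5% CMC. Retro-orbital blood stood 30 min at room temperature and was spun at 3000 g for 20 min. Serum kept at -20 °C. Calcium read by o-methylphenolphthalein complexone, phosphorus by molybdenum blue, ALP by activity on disodium phenylphosphate substrate.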

Mus musculus [15] = assay: Effect on serum phosphorous Concentration in mouse at 0.110 mmol/kg, po; format: functional; summary of the method: as §5
Mus musculus [16] = assay: Effect on phosphorus level in mouse at 0.110 mmol/kg, po; format: functional; summary of the method: as §4
Mus musculus [17] = assay: Effect on serum calcium level in mouse at 0.1103 mmol/kg, po; format: functional; summary of the method: as §5
Mus musculus [18] = assay: Effect on lung weight in mouse at 0.1103 mmol/kg, po; format: functional; summary of the method: as §4
Mus musculus [19] = assay: Effect on mineral content in mouse at 0.1103 mmol/kg, po; format: functional; summary of the method: as §4
Mus musculus [20] = assay: Effect on calcium level in mouse at 0.1103 mmol/kg, po; format: functional; summary of the method: as §4
Mus musculus [21] = assay: Effect on lenght of femur in mouse at 0.110 mmol/kg, po; format: functional; summary of the method: as §4
Mus musculus [22] = assay: Effect on spleen weight in ovariectomized mouse at 0.1103 mmol/kg, ip once daily for 4 weeks; format: functional; summary of the method: as §2
Mus musculus [23] = assay: Effect on lung weight in ovariectomized mouse at 0.1103 mmol/kg, ip once daily for 4 weeks; format: functional; summary of the method: as §1
Mus musculus [24] = assay: Effect on dry weight of femurs in ovariectomized mouse at 0.1103 mmol/kg, ip once daily for 4 weeks; format: functional, Femur; summary of the method: as §1
Mus musculus [25] = assay: Effect on liver weight in mouse at 0.1103 mmol/kg, po; format: functional; summary of the method: as §4
Mus musculus [26] = assay: Effect on femur ash weight in mouse at 0.1103 mmol/kg, po; format: functional; summary of the method: as §4
Mus musculus [27] = assay: Effect on phosphorus level in ovariectomized mouse at 0.1103 mmol/kg, ip once daily for 4 weeks; format: functional; summary of the method: as §1

| SMILES | Activity (Mus musculus [1]) [g] | Activity (Mus musculus [2]) [%] | Activity (Mus musculus [3]) [g] | Activity (Mus musculus [4]) [mg] | Activity (Mus musculus [5]) [cm] | Ratio (Mus musculus [6]) | Activity (Mus musculus [7]) [U/L] | Activity (Mus musculus [8]) [mg] | Activity (Mus musculus [9]) [mmol/L] | Activity (Mus musculus [10]) [mg] | Activity (Mus musculus [11]) [mmol/L] | Activity (Mus musculus [12]) [mg] | Activity (Mus musculus [13]) [mg] | Activity (Mus musculus [14]) [U/L] | Activity (Mus musculus [15]) [mmol/L] | Activity (Mus musculus [16]) [%] | Activity (Mus musculus [17]) [mmol/L] | Activity (Mus musculus [18]) [mg] | Ratio (Mus musculus [19]) [%] | Activity (Mus musculus [20]) [%] | also measured |
| --- | --- | --- | --- | --- | --- | --- | --- | --- | --- | --- | --- | --- | --- | --- | --- | --- | --- | --- | --- | --- | --- |
| CC(C)[C@H](NC(=O)[C@H](CC(=O)O)NC(=O)CNC(=O)[C@H](CCCNC(=N)N)NC(=O)CCC(=O)O[C@H]1CC[C@H]2[C@@H]3CCc4cc(O)ccc4[C@H]3CC[C@]12C)C(=O)O ({Succinyl(O17-estradiol)}-RGDV-OH) | 1.353 | 53.078 | 34.5 | 69.4 | 1.655 | 0.625 | 31.057 | 133 | 1.605 | 35.8 | 2.005 | 50.7 | 68.2 | 33.411 | 1.61 | 24.879 | 2.03 | 167 | 52.5 | 52.003 | Activity (Mus musculus [21]): 1.645 cm; Activity (Mus musculus [22]): 143 mg; Activity (Mus musculus [23]): 167 mg; Activity (Mus musculus [24]): 62.6 mg; Activity (Mus musculus [25]): 1.34 g; Activity (Mus musculus [26]): 33 mg; Activity (Mus musculus [27]): 24.867% |
| C[C@]12CC[C@@H]3c4ccc(O)cc4CC[C@H]3[C@@H]1CC[C@@H]2OC(=O)CCC(=O)N[C@@H](CCCNC(=N)N)C(=O)NCC(=O)N[C@@H](CC(=O)O)C(=O)N[C@@H](CO)C(=O)O ({Succinyl(O17-estradiol)}-RGDS-OH) | 1.371 | 51.312 | 35.4 | 55.5 | 1.634 | 0.52 | 32.771 | 135 | 1.602 | 34.4 | 2.002 | 36.7 | 68.8 | 35.4 | 1.6 | 24.885 | 2.04 | 161 | 51.5 | 51.201 | Activity (Mus musculus [21]): 1.654 cm; Activity (Mus musculus [22]): 130 mg; Activity (Mus musculus [23]): 151 mg; Activity (Mus musculus [24]): 66.4 mg; Activity (Mus musculus [25]): 1.331 g; Activity (Mus musculus [26]): 29.3 mg; Activity (Mus musculus [27]): 24.92% |
